This is an account of results in article PMC3270411 (Chemistry & biology, 2012).

Format in all cases: cell-based
Test [1] concerns c-Jun phosphorylation (pSer73) in HeLa cells. Briefly: LanthaScreen TR-FRET c-Jun phosphorylation assay in HeLa cells. To be noted: read-out: p-c-Jun EC50 (nM) Hela. Summed up: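 HeLa cells stably expressing GFP-c-Jun(1–79), 10,000/well in Opti-MEM with 0.5% charcoal/dextran-treated FBS, 25 mM Hepes pH 7.3, no phenol red; overnight. Pretreated 90 min with compound, then 30 min with 5 ng/ml TNF-α. Lysed in buffer containing 2 nM terbium anti-c-Jun pSer73 antibody; 60 min equilibration at room temperature. TR-FRET: excitation 340 nm, ratio Em 520/Em 490.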
A general note: TR-FRET usually uses a lanthanide donor and a delayed reading to cut background.

The target of the next test is GSK3A (Homo sapiens, UniProt P49840). Description: KiNativ cellular kinase profiling. The settings on record: for Percent inhibition of kinase labeling by ATP-biotin: A375 cells, 1 μM, 3 hours, GSK3A, labeling site Lys2; for inhibition at 1 µM: A-375, read-out: Percent inhibition of kinase labeling by ATP-biotin.
The target in the next test is PFTAIRE1 (Homo sapiens, UniProt O94921). Description: KiNativ cellular kinase profiling. To be noted: for Percent inhibition of kinase labeling by ATP-biotin: A375 cells, 1 μM, 3 hours, PFTAIRE1, labeling site Lys1; for inhibition at 1 µM: A-375, read-out: Percent inhibition of kinase labeling by ATP-biotin.
In a further test the target is ROCK1 (Homo sapiens, UniProt Q13464). Description: KiNativ cellular kinase profiling. The settings on record: for Percent inhibition of kinase labeling by ATP-biotin: A375 cells, 1 μM, 3 hours, ROCK1, labeling site Other; for inhibition at 1 µM: A-375, read-out: Percent inhibition of kinase labeling by ATP-biotin.
The target of the next test is T1, ITPK1 (Homo sapiens, UniProt Q13572).
T1 sequence (Q13572 1-414): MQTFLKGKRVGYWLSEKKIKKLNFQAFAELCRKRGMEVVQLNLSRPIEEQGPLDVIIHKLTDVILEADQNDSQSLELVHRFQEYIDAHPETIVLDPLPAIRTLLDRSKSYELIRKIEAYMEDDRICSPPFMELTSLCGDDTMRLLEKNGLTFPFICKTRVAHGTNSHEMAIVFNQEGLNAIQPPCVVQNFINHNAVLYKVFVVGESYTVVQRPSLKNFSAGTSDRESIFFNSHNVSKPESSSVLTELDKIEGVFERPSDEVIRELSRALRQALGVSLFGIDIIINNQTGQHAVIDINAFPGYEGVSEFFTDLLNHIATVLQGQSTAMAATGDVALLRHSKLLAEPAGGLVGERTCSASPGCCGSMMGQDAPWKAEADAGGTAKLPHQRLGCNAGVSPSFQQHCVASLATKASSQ
Briefly: KiNativ cellular kinase profiling. The settings on record: for Percent inhibition of kinase labeling by ATP-biotin: A375 cells, 1 μM, 3 hours, ITPK1, labeling site ATP; for inhibition at 1 µM: A-375, read-out: Percent inhibition of kinase labeling by ATP-biotin.

Another test deals with T2, PKD1 (Homo sapiens, UniProt Q15139).
T2 sequence (Q15139 1-912): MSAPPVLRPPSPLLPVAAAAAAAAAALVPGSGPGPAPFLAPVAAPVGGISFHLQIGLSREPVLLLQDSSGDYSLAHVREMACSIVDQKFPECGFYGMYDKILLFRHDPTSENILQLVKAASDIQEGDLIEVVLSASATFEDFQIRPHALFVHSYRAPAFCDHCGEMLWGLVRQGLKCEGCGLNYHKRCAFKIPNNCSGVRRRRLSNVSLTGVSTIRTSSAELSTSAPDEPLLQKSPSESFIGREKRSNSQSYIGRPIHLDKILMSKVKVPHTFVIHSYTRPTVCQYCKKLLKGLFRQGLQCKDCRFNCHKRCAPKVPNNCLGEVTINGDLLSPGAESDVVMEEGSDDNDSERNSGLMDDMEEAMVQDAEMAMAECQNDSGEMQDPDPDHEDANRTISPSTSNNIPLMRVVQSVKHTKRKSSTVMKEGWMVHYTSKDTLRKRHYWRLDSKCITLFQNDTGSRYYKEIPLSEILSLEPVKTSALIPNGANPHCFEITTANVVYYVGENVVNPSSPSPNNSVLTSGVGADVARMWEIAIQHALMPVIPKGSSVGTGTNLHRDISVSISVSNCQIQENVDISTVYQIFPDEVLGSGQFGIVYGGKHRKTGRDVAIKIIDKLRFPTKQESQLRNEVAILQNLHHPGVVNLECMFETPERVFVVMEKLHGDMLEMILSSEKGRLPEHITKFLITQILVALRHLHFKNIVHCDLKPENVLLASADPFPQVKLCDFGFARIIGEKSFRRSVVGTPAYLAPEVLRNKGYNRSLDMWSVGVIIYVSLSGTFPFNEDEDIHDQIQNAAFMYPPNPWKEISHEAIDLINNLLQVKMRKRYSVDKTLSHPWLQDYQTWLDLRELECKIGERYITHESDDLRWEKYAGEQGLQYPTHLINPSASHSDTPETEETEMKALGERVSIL
Briefly: KiNativ cellular kinase profiling. To be noted: for Percent inhibition of kinase labeling by ATP-biotin: A375 cells, 1 μM, 3 hours, PKD1, labeling site Lys1; for inhibition at 1 µM: A-375, read-out: Percent inhibition of kinase labeling by ATP-biotin.

A further test has as its system PKD1,PKD2. Briefly: KiNativ cellular kinase profiling. The settings on record: A375 cells, 1 μM, 3 hours; PKD1,PKD2, labeling site Lys2.
The target of a further test is T3, AurA (Homo sapiens, UniProt O14965).
T3 sequence (O14965 1-403): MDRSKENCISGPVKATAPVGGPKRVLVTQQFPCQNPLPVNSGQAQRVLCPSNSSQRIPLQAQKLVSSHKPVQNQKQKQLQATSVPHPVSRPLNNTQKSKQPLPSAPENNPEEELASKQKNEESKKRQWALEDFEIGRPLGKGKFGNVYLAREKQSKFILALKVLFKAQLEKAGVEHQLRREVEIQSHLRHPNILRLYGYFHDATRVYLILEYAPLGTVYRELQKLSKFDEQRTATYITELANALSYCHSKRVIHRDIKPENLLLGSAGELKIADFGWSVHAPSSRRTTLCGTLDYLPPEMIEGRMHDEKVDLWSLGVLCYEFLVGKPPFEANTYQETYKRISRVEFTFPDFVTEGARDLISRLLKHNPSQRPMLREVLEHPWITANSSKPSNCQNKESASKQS
Briefly: KiNativ cellular kinase profiling. To be noted: for Percent inhibition of kinase labeling by ATP-biotin: A375 cells, 1 μM, 3 hours, AurA, labeling site Lys2; for inhibition at 1 µM: A-375, read-out: Percent inhibition of kinase labeling by ATP-biotin.

The next test relates to AurA,AurB,AurC. Description: KiNativ cellular kinase profiling. The settings on record: A375 cells, 1 μM, 3 hours, labeling site ATP Loop.
The test system of another test is ZC2/TNIK,ZC3/MINK. Briefly: KiNativ cellular kinase profiling. The settings on record: A375 cells, 1 μM, 3 hours, labeling site Lys2.
The next test relates to MAP2K1,MAP2K2. Briefly: KiNativ cellular kinase profiling. To be noted: A375 cells, 1 μM, 3 hours; MAP2K1,MAP2K2, labeling site Lys2.
A further test addresses RAF1 (Homo sapiens, UniProt P04049). Description: KiNativ cellular kinase profiling. The settings on record: for Percent inhibition of kinase labeling by ATP-biotin: A375 cells, 1 μM, 3 hours, RAF1, labeling site Lys2; for inhibition at 1 µM: A-375, read-out: Percent inhibition of kinase labeling by ATP-biotin.
Where [2] appears, read: Hela cells, TNF-α stimulation, TR-FRET.

SMILES strings stand for the structures. Like-named read-outs stand apart in the source and are kept apart here.

Chain of RAF1 (P04049 whole entry): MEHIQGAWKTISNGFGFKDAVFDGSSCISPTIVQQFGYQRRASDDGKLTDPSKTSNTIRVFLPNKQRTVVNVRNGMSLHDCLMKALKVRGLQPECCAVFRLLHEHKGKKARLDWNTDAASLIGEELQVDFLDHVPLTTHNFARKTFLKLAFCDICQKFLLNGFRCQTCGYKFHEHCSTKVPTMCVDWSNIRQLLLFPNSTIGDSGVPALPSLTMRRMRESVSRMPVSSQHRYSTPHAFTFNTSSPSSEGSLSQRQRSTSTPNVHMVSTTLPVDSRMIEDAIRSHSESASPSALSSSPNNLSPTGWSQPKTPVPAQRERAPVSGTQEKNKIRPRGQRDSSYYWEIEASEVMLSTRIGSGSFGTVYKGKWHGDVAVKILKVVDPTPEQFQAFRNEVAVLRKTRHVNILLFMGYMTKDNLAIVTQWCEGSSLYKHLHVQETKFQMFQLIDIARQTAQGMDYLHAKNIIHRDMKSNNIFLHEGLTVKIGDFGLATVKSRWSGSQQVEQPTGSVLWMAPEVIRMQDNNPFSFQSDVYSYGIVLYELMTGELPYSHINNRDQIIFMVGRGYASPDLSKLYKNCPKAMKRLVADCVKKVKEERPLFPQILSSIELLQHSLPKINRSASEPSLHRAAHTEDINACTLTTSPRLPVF
Chain of GSK3A (P49840 whole entry): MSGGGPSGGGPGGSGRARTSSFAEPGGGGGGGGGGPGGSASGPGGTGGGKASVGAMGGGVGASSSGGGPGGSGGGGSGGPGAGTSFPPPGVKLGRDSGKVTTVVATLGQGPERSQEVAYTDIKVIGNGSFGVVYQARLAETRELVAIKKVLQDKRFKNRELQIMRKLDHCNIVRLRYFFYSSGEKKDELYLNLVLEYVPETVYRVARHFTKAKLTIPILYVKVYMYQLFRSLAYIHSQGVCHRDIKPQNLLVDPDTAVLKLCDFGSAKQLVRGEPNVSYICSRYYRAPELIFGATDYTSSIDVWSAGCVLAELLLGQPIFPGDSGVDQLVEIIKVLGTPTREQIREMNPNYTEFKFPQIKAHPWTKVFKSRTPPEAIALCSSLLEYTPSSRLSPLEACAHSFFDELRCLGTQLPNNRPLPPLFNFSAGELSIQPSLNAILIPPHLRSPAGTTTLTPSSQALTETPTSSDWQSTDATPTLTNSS
Chain of ROCK1 (Q13464 whole entry): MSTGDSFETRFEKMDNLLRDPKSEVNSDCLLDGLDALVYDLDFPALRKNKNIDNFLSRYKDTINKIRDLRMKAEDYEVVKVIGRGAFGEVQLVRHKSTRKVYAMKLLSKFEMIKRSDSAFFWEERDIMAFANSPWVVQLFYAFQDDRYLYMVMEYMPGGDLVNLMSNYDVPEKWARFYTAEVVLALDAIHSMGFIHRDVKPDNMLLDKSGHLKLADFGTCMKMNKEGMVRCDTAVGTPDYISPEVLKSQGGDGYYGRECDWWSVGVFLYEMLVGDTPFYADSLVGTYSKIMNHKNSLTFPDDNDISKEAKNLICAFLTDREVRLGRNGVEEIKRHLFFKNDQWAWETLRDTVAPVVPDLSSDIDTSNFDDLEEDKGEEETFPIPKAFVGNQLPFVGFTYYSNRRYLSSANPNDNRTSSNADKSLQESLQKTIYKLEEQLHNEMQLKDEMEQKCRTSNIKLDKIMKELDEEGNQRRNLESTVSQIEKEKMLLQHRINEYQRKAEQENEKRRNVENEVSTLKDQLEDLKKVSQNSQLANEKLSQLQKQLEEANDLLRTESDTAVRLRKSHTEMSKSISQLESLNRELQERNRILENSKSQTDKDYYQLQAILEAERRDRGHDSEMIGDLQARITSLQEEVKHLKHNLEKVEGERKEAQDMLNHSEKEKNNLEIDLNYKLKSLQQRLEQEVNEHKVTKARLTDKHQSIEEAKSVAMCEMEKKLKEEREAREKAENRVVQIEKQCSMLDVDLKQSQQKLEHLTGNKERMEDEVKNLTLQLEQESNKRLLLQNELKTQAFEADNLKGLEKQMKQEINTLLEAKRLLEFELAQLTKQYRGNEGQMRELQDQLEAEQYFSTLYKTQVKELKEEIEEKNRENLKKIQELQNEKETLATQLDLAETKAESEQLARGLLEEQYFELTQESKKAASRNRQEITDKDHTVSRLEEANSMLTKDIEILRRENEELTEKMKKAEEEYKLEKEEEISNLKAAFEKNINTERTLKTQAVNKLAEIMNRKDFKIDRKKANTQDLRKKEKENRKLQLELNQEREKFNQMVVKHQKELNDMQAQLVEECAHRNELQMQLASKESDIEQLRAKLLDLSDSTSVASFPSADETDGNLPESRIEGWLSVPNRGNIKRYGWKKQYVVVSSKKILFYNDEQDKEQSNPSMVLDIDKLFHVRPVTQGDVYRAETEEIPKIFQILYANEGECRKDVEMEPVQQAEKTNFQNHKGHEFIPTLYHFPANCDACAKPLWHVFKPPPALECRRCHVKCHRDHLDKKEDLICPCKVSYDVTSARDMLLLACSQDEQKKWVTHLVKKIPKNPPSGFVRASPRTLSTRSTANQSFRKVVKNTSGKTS
Chain of PFTAIRE1 (O94921 whole entry): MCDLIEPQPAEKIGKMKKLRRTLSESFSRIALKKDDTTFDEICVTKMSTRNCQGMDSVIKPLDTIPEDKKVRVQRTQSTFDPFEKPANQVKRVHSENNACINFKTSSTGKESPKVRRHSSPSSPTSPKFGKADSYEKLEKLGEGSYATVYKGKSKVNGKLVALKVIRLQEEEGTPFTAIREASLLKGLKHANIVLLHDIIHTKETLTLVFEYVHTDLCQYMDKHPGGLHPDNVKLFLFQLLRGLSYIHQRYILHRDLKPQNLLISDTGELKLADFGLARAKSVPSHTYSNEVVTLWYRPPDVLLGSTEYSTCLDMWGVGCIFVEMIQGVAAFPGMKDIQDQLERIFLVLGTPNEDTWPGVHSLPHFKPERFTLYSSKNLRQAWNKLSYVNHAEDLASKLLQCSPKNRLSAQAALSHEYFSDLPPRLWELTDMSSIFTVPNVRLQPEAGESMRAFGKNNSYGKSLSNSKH

What is called EC50 is the concentration needed to bring the measured effect to its halfway point. As to `CCC(=O)Nc1cccc(C(=O)Nc2ccc(Nc3nccc(-c4cccnc4)n3)cc2)c1` [JNK-IN-6], the EC50 in test [1] (setting [2]) was found to be 6760 nM. Also, the “Percent inhibition of kinase labeling by ATP-biotin” value (from here on “Percent inhibition”) on GSK3A is on record as 6.8%; at PFTAIRE1 it was −6%; on ROCK1 it was 24.4%; at ITPK1, 27%; on PKD1, 28.7%; in the test on PKD1,PKD2, 15.9%. Also, the “Percent inhibition” value is recorded as 9.9% on AurA; 4.9% in the test on AurA,AurB,AurC; 52.8% in the test on ZC2/TNIK,ZC3/MINK; 24.3% in the test with MAP2K1,MAP2K2; −20.2% on RAF1.
A word on the inhibition: it is the change of the read-out against control, counted positive when it falls. Regarding `CN(C)C/C=C/C(=O)Nc1cccc(C(=O)Nc2ccc(Nc3nccc(-c4cccnc4)n3)cc2)c1` [JNK-IN-7], in [1] (Homo sapiens, HeLa), the EC50 amounted to 130 nM. The inhibition at 1 µM at GSK3A is 20.4%; on PFTAIRE1 it was 75.3%; on ROCK1, -11.9%; at ITPK1 it was -0.2%; at PKD1 it was 2%; on AurA, 20.9%. In addition, the inhibition at 1 µM on RAF1 is -7.3%. Also, the “Percent inhibition” value with PKD1,PKD2 is given as 18.2%; with AurA,AurB,AurC, 19.1%; in the test with ZC2/TNIK,ZC3/MINK, 31%; in the test on MAP2K1,MAP2K2, 3.2%.
Turning to `Cc1cc(NC(=O)c2cccc(NC(=O)/C=C/CN(C)C)c2)ccc1Nc1nccc(-c2cccnc2)n1` [JNK-IN-8], in test [1] (Homo sapiens, HeLa), the EC50 is 486 nM. In addition, the inhibition at 1 µM on GSK3A was 10.6%; at PFTAIRE1, 38.1%; on ROCK1, 10%; on ITPK1, 24.6%; at PKD1, 8.6%; on AurA, -8%. For the same compound, the inhibition at 1 µM on RAF1 is -41.4%. For the same compound, the “Percent inhibition” value with PKD1,PKD2 is −3%; in the test with AurA,AurB,AurC, −11.3%; in the test on ZC2/TNIK,ZC3/MINK it was 45.1%; in the test on MAP2K1,MAP2K2, 3.2%.
In the case of `CN(C)C/C=C/C(=O)Nc1cccc(C(=O)Nc2ccc(Nc3nccc(-c4c(-c5ccccc5)nn5ccccc45)n3)cc2)c1` [JNK-IN-11], the EC50 in test [1] (Homo sapiens, HeLa) worked out at 48 nM. For the same compound, the inhibition at 1 µM is 40.7% on GSK3A; 12.8% at PFTAIRE1; -8.2% on ROCK1; -0.7% at ITPK1; 29.4% at PKD1; 68.2% on AurA. The inhibition at 1 µM on RAF1 was found to be 25.5%. Further, the “Percent inhibition” value in the test with PKD1,PKD2 is 10.4%; with AurA,AurB,AurC, 53.8%; in the test on ZC2/TNIK,ZC3/MINK, 75.9%; in the test on MAP2K1,MAP2K2 it was −10.4%.
As to `CN(C)C/C=C/C(=O)Nc1cccc(C(=O)Nc2ccc(Nc3nccc(/C(C#N)=C4\Nc5ccccc5S4)n3)cc2)c1` [JNK-IN-12], the EC50 in test [1] (setting [2]) came to 605 nM. The “Percent inhibition” value is given as −7.7% on GSK3A; 25.7% on PFTAIRE1; −97% at ROCK1; 8.6% at ITPK1; −21.6% at PKD1; −39.3% in the test with PKD1,PKD2. Moreover, the “Percent inhibition” value on AurA is given as −23%; in the test on AurA,AurB,AurC it was −20.9%; with ZC2/TNIK,ZC3/MINK, −36.2%; with MAP2K1,MAP2K2, −3.7%; at RAF1, 8.6%.
